What all share (assay type): functional, cell-based
Test [1] addresses T1, Kappa-type opioid receptor (Homo sapiens, UniProt P41145). Briefly: Agonist activity at human kappa-type opioid receptor expressed in CHO-K1 cells assessed as inhibition of forskolin-induced cAMP accumulation after 30 mins by luminescence-based assay relative to columbin. Background: Cyclic AMP is a second messenger, typically raised through Gs and lowered through Gi signalling.

Test [2] has as its target T1, Kappa-type opioid receptor. Briefly: Agonist activity at human kappa-type opioid receptor expressed in CHO-K1 cells assessed as inhibition of forskolin-induced cAMP accumulation after 30 mins by luminescence-based assay. In short, it runs like this:
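CHO-K1 cells stably expressing human κ-opioid receptor, tested in a HitHunter cAMP assay for inhibition of forskolin-induced cAMP accumulation, run per the manufacturer's directions. Compounds were tested up to 50 μM. Emax is expressed relative to salvinorin A, set at 100%. EC50 and Emax are given as means ± SEM of at least 2 independent experiments, each run in triplicate.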

Test [3] addresses T1, Kappa-type opioid receptor. Briefly: Agonist activity at human kappa-type opioid receptor expressed in CHO-K1 cells assessed as inhibition of forskolin-induced cAMP accumulation up to 50 uM after 30 mins by luminescence-based assay. Summed up: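 CHO-K1 cells stably expressing human κ-opioid receptor; HitHunter cAMP assay, run per the kit directions, measuring inhibition of forskolin-induced cAMP accumulation. Compounds tested up to 50 μM. Reference agonist sets E_max = 100%. EC₅₀ and E_max given as means ± standard error of the mean from n ≥ 2 independent experiments, each in triplicate.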

T1 sequence (P41145 whole entry): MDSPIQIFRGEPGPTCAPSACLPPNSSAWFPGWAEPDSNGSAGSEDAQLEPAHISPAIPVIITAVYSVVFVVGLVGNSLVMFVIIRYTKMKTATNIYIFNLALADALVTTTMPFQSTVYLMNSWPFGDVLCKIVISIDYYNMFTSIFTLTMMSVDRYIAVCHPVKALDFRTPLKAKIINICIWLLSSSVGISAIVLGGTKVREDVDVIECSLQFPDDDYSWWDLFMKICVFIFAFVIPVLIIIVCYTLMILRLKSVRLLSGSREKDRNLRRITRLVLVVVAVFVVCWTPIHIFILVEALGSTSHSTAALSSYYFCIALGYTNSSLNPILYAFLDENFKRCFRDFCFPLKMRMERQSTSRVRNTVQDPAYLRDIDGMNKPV

By EC50 is commonly meant the concentration that produces a half-maximal response. Usually Emax stands for the maximal effect, on the per cent scale that the assay sets. With `C[C@@]12C[C@H](c3ccoc3)OC(=O)[C@@H]1CC[C@]1(C)[C@H]2[C@H]2CC[C@]1(O)C(=O)O2`, the fold change (FC) in test [1] was > 25. In test [2], the EC50 is 2 µM and the Emax stood at 100%.
Regarding `C[C@@]12C[C@H](c3ccoc3)OC(=O)[C@@H]1CC[C@]1(C)[C@H]2[C@H]2C=C[C@]1(O)C(=O)O2`, the Emax in test [3] turned out to be 0%. The EC50 in test [2] is > 50 µM.
As for `C[C@@]12C[C@H](c3ccoc3)OC(=O)[C@@H]1CC[C@]1(C)[C@H]2[C@@H]2OC(=O)[C@@]1(O)[C@H](O)[C@@H]2O`, the fold change (FC) in test [1] was > 3.1. Moreover, in test [2], the EC50 was 16 µM and the Emax was found to be 100%.
In the case of `C[C@@]12C[C@H](c3ccoc3)OC(=O)[C@@H]1CC[C@]1(C)[C@H]2[C@H]2C=C[C@]1(OC(=O)/C=C/c1ccccc1)C(=O)O2`, the fold change (FC) in test [1] is > 8.3. Also, in test [2], the EC50 amounted to 6 µM and the Emax is 100%.
With `CC(=O)O[C@@H]1[C@H]2OC(=O)[C@@](O)([C@@H]1OC(C)=O)[C@]1(C)CC[C@H]3C(=O)O[C@@H](c4ccoc4)C[C@@]3(C)[C@H]21`, the Emax in test [3] was determined as 0%. The EC50 in test [2] was > 50 µM.
For `C[C@@]12C[C@H](c3ccoc3Br)OC(=O)[C@@H]1CC[C@]1(C)[C@H]2[C@H]2C=C[C@]1(O)C(=O)O2`, the Emax in test [3] is 0%. Also, the EC50 in test [2] was > 50 µM.
Take `C[C@@]12C[C@H](c3ccoc3Br)OC(=O)[C@@H]1CC[C@]1(C)[C@H]2[C@@H]2OC(=O)[C@@]1(O)[C@@H](Br)[C@@H]2Br`: the Emax in test [3] came to 0%. Further, the EC50 in test [2] was > 50 µM.
With `COCO[C@@]12C=C[C@@H](OC1=O)[C@H]1[C@]3(C)C[C@H](c4ccoc4)OC(=O)[C@@H]3CC[C@]12C`, the fold change (FC) in test [1] is > 4.2. Moreover, in test [2], the EC50 came to 12 µM and the Emax came to 100%.
Turning to `CC(=O)O[C@@]12C=C[C@@H](OC1=O)[C@H]1[C@]3(C)C[C@H](c4ccoc4)OC(=O)[C@@H]3CC[C@]12C`, in test [1], the fold change (FC) was > 6.3. For the same compound, in test [2], the EC50 amounted to 8 µM and the Emax was found to be 100%.

These data come from ChEMBL document CHEMBL4190271, “Semisynthesis and Kappa-Opioid Receptor Activity of Derivatives of Columbin, a Furanolactone Diterpene” (J Nat Prod, 2017).
